# pKi: −log10 of the molar value. Non-standard residues stand in square brackets, D forms with d. Residues, ends and D or L forms follow the SMILES beside them. NMeR = CN[C@@H](CCCNC(=N)N)C(=O)O; Tle = CC(C)(C)[C@H](N)C(=O)O
# Assay: Binding affinity against neurotensin receptor.
# Outline: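 Neonatal (10-day postnatal) mouse brain membranes, cerebellum removed, washed by repeated 100000g spins in 5 mM Tris pH 7.5, resuspended 1 g wet weight/mL in 50 mM Tris pH 7.4 with BSA, bacitracin, EDTA, phenanthroline, PMSF. Competition against [3H]NT (0.20 nM final) or [125I-Tyr3]NT (0.21 nM final), 30 min at 25 °C. Separation by filtration on PEI-soaked GF/B filters. Nonspecific binding with 1 μM NT.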
row,SMILES,pKi
1,CC(C)C[C@H](NC(=O)[C@H]1NC(=O)[C@H](Cc2c[nH]c3ccccc23)NC(=O)[C@H]2CCCN2C(=O)[C@H](NC(=O)[C@H](CCCN=C(N)N)N(C)C(=O)[C@@H]2CCCN2C(=O)[C@H](CCCCN)NC(=O)[C@H](CC(N)=O)NC(=O)[C@H](CCC(=O)O)NC(=O)[C@H](Cc2ccc(O)cc2)NC(=O)[C@H](CC(C)C)NC(=O)[C@@H](N)CCC(=O)O)CSSC1(C)C)C(=O)O,7.08
2,CC(C)C[C@H](NC(=O)CC[C@@H]1NC(=O)[C@H](Cc2c[nH]c3ccccc23)NC(=O)[C@@H]2CCCN2C(=O)[C@H](CCCCN)NC(=O)[C@@H](CCCN=C(N)N)N(C(=O)[C@@H]2CCCN2C(=O)[C@H](CCCCN)NC(=O)[C@H](CC(N)=O)NC(=O)[C@H](CCC(=O)O)NC(=O)[C@H](Cc2ccc(O)cc2)NC(=O)[C@H](CC(C)C)NC(=O)[C@@H](N)CCC(=O)O)C1=O)C(=O)O,7.80
3,CC(C)C[C@H](NC(=O)CCC[C@@H]1NC(=O)[C@H](Cc2c[nH]c3ccccc23)NC(=O)[C@@H]2CCCN2C(=O)[C@H](CCCCN)NC(=O)[C@H](CCCN=C(N)N)N(C(=O)[C@@H]2CCCN2C(=O)[C@H](CCCCN)NC(=O)[C@H](CC(N)=O)NC(=O)[C@H](CCC(=O)O)NC(=O)[C@H](Cc2ccc(O)cc2)NC(=O)[C@H](CC(C)C)NC(=O)[C@@H](N)CCC(=O)O)C1=O)C(=O)O,6.08
4,CC(C)C[C@H](NC(=O)C[C@@H]1NC(=O)[C@H](Cc2c[nH]c3ccccc23)NC(=O)[C@@H]2CCCN2C(=O)[C@H](CCCCN)NC(=O)[C@@H](CCCN=C(N)N)N(C(=O)[C@@H]2CCCN2C(=O)[C@H](CCCCN)NC(=O)[C@H](CC(N)=O)NC(=O)[C@H](CCC(=O)O)NC(=O)[C@H](Cc2ccc(O)cc2)NC(=O)[C@H](CC(C)C)NC(=O)[C@@H](N)CCC(=O)O)C1=O)C(=O)O,6.04
5,CC(C)C[C@H](NC(=O)[C@H](CCC(=O)O)NC(=O)[C@H](Cc1c[nH]c2ccccc12)NC(=O)[C@@H]1CCCN1C(=O)[C@H](CCCCN)NC(=O)[C@H](CCCN=C(N)N)N(C)C(=O)[C@@H]1CCCN1C(=O)[C@H](CCCCN)NC(=O)[C@H](CC(N)=O)NC(=O)[C@H](CCC(=O)O)NC(=O)[C@H](Cc1ccc(O)cc1)NC(=O)[C@H](CC(C)C)NC(=O)[C@@H](N)CCC(=O)O)C(=O)O (H-ELYENKP[NMeR]KPWEL-OH),< 5.00
6,CC(C)C[C@H](NC(=O)[C@@H](N)CCC(=O)O)C(=O)N[C@@H](Cc1ccc(O)cc1)C(=O)N[C@@H](CCC(=O)O)C(=O)N[C@@H](CC(N)=O)C(=O)N[C@@H](CCCCN)C(=O)N1CCC[C@H]1C(=O)N1C(=O)[C@H](CC(C)C)NC(=O)[C@H](C(C)(C)C)NC(=O)[C@H](Cc2c[nH]c3ccccc23)NC(=O)[C@@H]2CCCN2C(=O)[C@H](CCCCN)NC(=O)[C@@H]1CCCN=C(N)N,6.39
7,CC(C)C[C@H](NC(=O)[C@@H](N)CCC(=O)O)C(=O)N[C@@H](Cc1ccc(O)cc1)C(=O)N[C@@H](CCC(=O)O)C(=O)N[C@@H](CC(N)=O)C(=O)N[C@@H](CCCCN)C(=O)N1CCC[C@H]1C(=O)N(C)[C@@H](CCCN=C(N)N)C(=O)N1C(=O)[C@H](CC(C)C)NC(=O)[C@@H](CCC(=O)O)NC(=O)[C@H](Cc2c[nH]c3ccccc23)NC(=O)[C@@H]2CCCN2C(=O)[C@@H]1CCCCN,5.80
8,CC(C)C[C@H](NC(=O)[C@@H](NC(=O)[C@H](Cc1c[nH]c2ccccc12)NC(=O)[C@@H]1CCCN1C(=O)[C@H](CCCCN)NC(=O)[C@H](CCCN=C(N)N)N(C)C(=O)[C@@H]1CCCN1C(=O)[C@H](CCCCN)NC(=O)[C@H](CC(N)=O)NC(=O)[C@H](CCC(=O)O)NC(=O)[C@H](Cc1ccc(O)cc1)NC(=O)[C@H](CC(C)C)NC(=O)[C@@H](N)CCC(=O)O)C(C)(C)C)C(=O)O (H-ELYENKP[NMeR]KPW[Tle]L-OH),9.17
9,CC(C)C[C@H](NC(=O)CC[C@@H]1NC(=O)[C@H](Cc2c[nH]c3ccccc23)NC(=O)[C@@H]2CCCN2C(=O)[C@H](C)NC(=O)[C@@H](CCCN=C(N)N)N(C(=O)[C@@H]2CCCN2C(=O)[C@H](CCCCN)NC(=O)[C@H](CC(N)=O)NC(=O)[C@H](CCC(=O)O)NC(=O)[C@H](Cc2ccc(O)cc2)NC(=O)[C@H](CC(C)C)NC(=O)[C@@H](N)CCC(=O)O)C1=O)C(=O)O,< 5.00
10,CC(C)C[C@H](NC(=O)[C@@H](N)CCC(=O)O)C(=O)N[C@@H](Cc1ccc(O)cc1)C(=O)N[C@@H](CCC(=O)O)C(=O)N[C@@H](CC(N)=O)C(=O)N[C@@H](CCCCN)C(=O)N1CCC[C@H]1C(=O)N1C(=O)[C@H](CCC(=O)NCC(=O)O)NC(=O)[C@H](Cc2c[nH]c3ccccc23)NC(=O)[C@@H]2CCCN2C(=O)[C@H](CCCCN)NC(=O)[C@H]1CCCN=C(N)N,6.60
11,CC(C)CC(NC(=O)CC[C@H]1NC(=O)[C@H](Cc2c[nH]c3ccccc23)NC(=O)[C@@H]2CCCN2C(=O)[C@H](CCCCN)NC(=O)[C@@H](CCCN=C(N)N)N(C(=O)[C@@H]2CCCN2C(=O)[C@H](CCCCN)NC(=O)[C@H](CC(N)=O)NC(=O)C(CCC(=O)O)NC(=O)[C@H](Cc2ccc(O)cc2)NC(=O)[C@H](CC(C)C)NC(=O)C(N)CCC(=O)O)C1=O)C(=O)O (stereo in doubt),< 5.00
12,CC(C)C[C@H](NC(=O)[C@@H](N)CCC(=O)O)C(=O)N[C@@H](Cc1ccc(O)cc1)C(=O)N[C@@H](CCC(=O)O)C(=O)N[C@@H](CC(N)=O)C(=O)N[C@@H](CCCCN)C(=O)N1CCC[C@H]1C(=O)N1C(=O)[C@H](CCC(=O)O)NC(=O)[C@H](Cc2c[nH]c3ccccc23)NC(=O)[C@@H]2CCCN2C(=O)[C@H](CCCCN)NC(=O)[C@H]1CCCN=C(N)N,< 5.00
13,CC(C)C[C@H](NC(=O)[C@@H](N)CCC(=O)O)C(=O)N[C@@H](Cc1ccc(O)cc1)C(=O)N[C@@H](CCC(=O)O)C(=O)N[C@@H](CC(N)=O)C(=O)N[C@@H](CCCCN)C(=O)N1CCC[C@H]1C(=O)N(C)[C@@H](CCCN=C(N)N)C(=O)N1C(=O)[C@H](CC(C)C)NC(=O)[C@H](CCC(=O)O)NC(=O)[C@H](Cc2c[nH]c3ccccc23)NC(=O)[C@@H]2CCCN2C(=O)[C@@H]1CCCCN,6.11
14,CC(=O)N(C(=O)[C@@H]1CCCN1C(=O)[C@H](CCCCN)NC(=O)[C@H](CC(N)=O)NC(=O)[C@H](CCC(=O)O)NC(=O)[C@H](Cc1ccc(O)cc1)NC(=O)[C@H](CC(C)C)NC(=O)[C@@H](N)CCC(=O)O)[C@@H](CCCN=C(N)N)C(=O)N[C@@H](CCCCN)C(=O)N1CCC[C@H]1C(=O)N[C@@H](Cc1c[nH]c2ccccc12)C(=O)N[C@@H](CCC(N)=O)C(=O)N[C@@H](CC(C)C)C(=O)O,6.59
15,CC(C)CC(NC(=O)CC[C@@H]1NC(=O)[C@H](Cc2c[nH]c3ccccc23)NC(=O)[C@@H]2CCCN2C(=O)[C@H](CCCCN)NC(=O)[C@H](CCCN=C(N)N)N(C)C(=O)CN(C(=O)[C@@H]2CCCN2C(=O)[C@H](CCCCN)NC(=O)[C@H](CC(N)=O)NC(=O)[C@H](CCC(=O)O)NC(=O)[C@H](Cc2ccc(O)cc2)NC(=O)[C@H](CC(C)C)NC(=O)[C@@H](N)CCC(=O)O)C1=O)C(=O)O (some centres undefined),7.55
16,CC(C)C[C@H](NC(=O)[C@H]1NC(=O)[C@H](Cc2c[nH]c3ccccc23)NC(=O)[C@H]2CCCN2C(=O)[C@H](NC(=O)[C@H](CCCN=C(N)N)N(C)C(=O)[C@@H]2CCCN2C(=O)[C@H](CCCCN)NC(=O)[C@H](CC(N)=O)NC(=O)[C@H](CCC(=O)O)NC(=O)[C@H](Cc2ccc(O)cc2)NC(=O)[C@H](CC(C)C)NC(=O)[C@@H](N)CCC(=O)O)C(C)(C)SSC1(C)C)C(=O)O,5.36
17,CC(C)C[C@H](NC(=O)[C@@H](N)CCC(=O)O)C(=O)N[C@@H](Cc1ccc(O)cc1)C(=O)N[C@@H](CCC(=O)O)C(=O)N[C@@H](CC(N)=O)C(=O)N[C@@H](CCCCN)C(=O)N1CCC[C@H]1C(=O)N1C(=O)[C@H](CC(C)C)NC(=O)[C@H](C(C)(C)C)NC(=O)[C@H](Cc2ccc(O)cc2)NC(=O)[C@@H]2CCCN2C(=O)[C@H](CCCCN)NC(=O)[C@H]1CCCN=C(N)N,6.36
18,CC(C)C[C@H](NC(=O)[C@@H]1CSSC[C@@H](NC(=O)[C@H](CCCN=C(N)N)N(C)C(=O)[C@@H]2CCCN2C(=O)[C@H](CCCCN)NC(=O)[C@H](CC(N)=O)NC(=O)[C@H](CCC(=O)O)NC(=O)[C@H](Cc2ccc(O)cc2)NC(=O)[C@H](CC(C)C)NC(=O)[C@@H](N)CCC(=O)O)C(=O)N2CCC[C@@H]2C(=O)N[C@@H](Cc2c[nH]c3ccccc23)C(=O)N1)C(=O)O,6.09
19,CC(C)C[C@H](NC(=O)[C@@H](N)CCC(=O)O)C(=O)N[C@@H](Cc1ccc(O)cc1)C(=O)N[C@@H](CCC(=O)O)C(=O)N[C@@H](CC(N)=O)C(=O)N[C@@H](CCCCN)C(=O)N1CCC[C@H]1C(=O)N(C)[C@@H](CCCN=C(N)N)C(=O)N1C(=O)[C@H](CC(C)C)NC(=O)[C@@H](CCC(=O)O)NC(=O)[C@H](Cc2c[nH]c3ccccc23)NC(=O)[C@@H]2CCCN2C(=O)[C@H]1CCCCN,5.60

# Source: ChEMBL document CHEMBL1128568, “Design and structure-activity relationships of C-terminal cyclic neurotensin fragment analogues” (J Med Chem, 1995)
